The source made the active and inactive calls. The rule behind the calls is not given here.
What was measured:
[1] = test system: Aspergillus fumigatus; experiment: Antifungal activity against Aspergillus fumigatus at 1 mg/disk after 48 hrs; type: functional
Procedure, shortened: (§1)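 Paper disk diffusion assay against Aspergillus fumigatus on potato dextrose agar. Compound was applied per disk, and activity was recorded after 48 h incubation. Other assay conditions follow an earlier published method.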

[2] = test system: Aspergillus fumigatus; experiment: Antifungal activity against Aspergillus fumigatus at 10 mg/disk after 48 hrs; type: functional; procedure, shortened: as §1
[3] = test system: Aspergillus fumigatus; experiment: Antifungal activity against Aspergillus fumigatus at 5 mg/disk after 48 hrs; type: functional; procedure, shortened: as §1
[4] = test system: Aspergillus fumigatus; experiment: Antifungal activity against Aspergillus fumigatus at 0.5 mg/disk after 48 hrs; type: functional; procedure, shortened: as §1
[5] = test system: Aspergillus fumigatus; experiment: Antifungal activity against Aspergillus fumigatus up to 100 ug/disk after 48 hrs; type: functional, organism-based; procedure, shortened: as §1

Structure (SMILES)	Activity [4]	Activity [5]	inhibition zone (IZ) [2]	inhibition zone (IZ) [3]	also measured
CCOC(=O)C[C@H](O)C[C@H](O)CC[C@@H]1[C@@H]2C(=CCC[C@@H]2OC(=O)[C@@H](C)CC)C=C[C@@H]1C	inactive				Activity [1]: inactive; Activity [2]: inactive; Activity [3]: inactive
C[C@H]1C=CC2=CCC[C@H](O)[C@@H]2[C@H]1CC[C@@H](O)C[C@@H](O)CC(=O)O		inactive			
C[C@@H]1[C@H](CC[C@@H](O)C[C@@H](O)CC(=O)O)[C@H]2CCCCC2=C[C@H]1O		inactive			
C[C@@H]1[C@H](O)[C@@H](C)/C=C/C=C/C=C/C=C/C=C/C=C/C=C/[C@H](O[C@@H]2O[C@H](C)[C@@H](O)[C@H](N)[C@@H]2O)C[C@@H]2O[C@](O)(C[C@@H](O)C[C@@H](O)[C@H](O)CC[C@@H](O)C[C@@H](O)CC(=O)O[C@H]1C)C[C@H](O)[C@H]2C(=O)O [AMPHOTERICIN B]			13 mm	14 mm	inhibition zone (IZ) [1]: 11 mm
CC[C@H](C)C(=O)O[C@H]1CCC[C@@H]2CC[C@H](C)[C@H](CC[C@@H](O)C[C@@H](O)CC(=O)[O-])[C@H]21.[Na+]	inactive		22 mm	18 mm	
C[C@H]1C(=O)C=C2CCCC[C@@H]2[C@H]1CC[C@@H](O)C[C@@H](O)CC(=O)O		inactive			
CC[C@H](C)C(=O)O[C@H]1CCC[C@@H]2C=C[C@H](C)[C@H](CC[C@@H](O)C[C@@H](O)CC(=O)[O-])[C@@H]12.[Na+]	inactive		32 mm	21 mm	inhibition zone (IZ) [1]: 16 mm
